Test results from ChEMBL document CHEMBL4665875, “Synthesis, biological evaluation and in silico modeling of novel pan-genotypic NS5A inhibitors” (Bioorg Med Chem, 2020).

What was measured:
[1] = Cytotoxicity against HCV genotype 1b NS5A infected human HuH7 cells assessed as reduction in cell viability measured after 72 hrs by CellTiter-Glo assay; conditions: HuH7 cells infected with HCV genotype 1b NS5A
[2] = biological target: T1, Nonstructural protein 5A (Hepatitis C virus) (UniProt Q5L478); assay: Potency index, ratio of AV-4025 IC50 to test compound IC50 for inhibition of HCV genotype 3a NS5A infected in Huh7 cells assessed as reduction in viral replication incubated 3 days and measured by bright Glo-luciferase reporter gene assay; type: cell-based; conditions: Hepatitis C virus subtype 3a; time 3.0 day
T1 sequence (whole entry): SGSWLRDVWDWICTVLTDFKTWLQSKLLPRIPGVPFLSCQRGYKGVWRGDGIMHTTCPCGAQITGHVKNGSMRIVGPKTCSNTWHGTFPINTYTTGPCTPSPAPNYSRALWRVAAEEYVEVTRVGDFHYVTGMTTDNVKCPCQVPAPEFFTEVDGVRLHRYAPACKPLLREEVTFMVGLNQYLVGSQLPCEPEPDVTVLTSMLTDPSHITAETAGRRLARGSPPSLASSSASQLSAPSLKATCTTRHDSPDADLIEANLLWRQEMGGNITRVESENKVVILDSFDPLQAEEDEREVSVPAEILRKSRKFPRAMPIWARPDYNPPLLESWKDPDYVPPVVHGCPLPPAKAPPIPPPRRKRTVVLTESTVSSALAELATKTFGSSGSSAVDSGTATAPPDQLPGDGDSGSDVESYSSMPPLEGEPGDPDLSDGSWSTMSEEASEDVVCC

[3] = AUClast in Sprague-Dawley rat at 2 mg/kg, iv measured after 24 hrs by LC-MS/MS analysis; type: ADME, organism-based; parameters: route intravenous, time 24 hrs, dose 2 mg/kg; conditions: in vivo
How it was run: (§1)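 Male Sprague-Dawley rats (8–10 weeks), jugular-vein catheterized and fasted 12 h with water available. Intravenous dose of 2 mg/kg given in 10% DMSO/10% Solutol/80% 0.05 M N-methylglucamine. Blood taken into EDTA at 5, 15, 30 min and 1, 2, 4, 8 and 24 h. Plasma precipitated with acetonitrile plus tolbutamide internal standard, then analysed by LC-MS/MS.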

[4] = Half life in Sprague-Dawley rat at 10 mg/kg, po measured after 24 hrs by LC-MS/MS analysis; type: ADME, organism-based; conditions: Sprague-Dawley, in vivo
How it was run: (§2)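 Male Sprague-Dawley rats (8–10 weeks), jugular-vein catheterized and fasted 12 h with water available. Oral dose of 10 mg/kg given in 0.5% methyl cellulose. Blood taken into EDTA at 15, 30 min and 1, 2, 4, 8 and 24 h. Plasma protein-precipitated with acetonitrile containing tolbutamide internal standard, held at −20 °C for 15 min, centrifuged, then analysed by LC-MS/MS.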

[5] = MRT (0 to infinity) in Sprague-Dawley rat at 2 mg/kg, iv measured after 24 hrs by LC-MS/MS analysis; type: ADME, organism-based; conditions: in vivo
How it was run: as §1

[6] = AUC (0 to infinity) in Sprague-Dawley rat at 2 mg/kg, iv measured after 24 hrs by LC-MS/MS analysis; type: ADME, organism-based; parameters: route intravenous, dose 2 mg/kg, time 24 hrs; conditions: in vivo
How it was run: as §1

[7] = Oral bioavailability in Sprague-Dawley rat at 10 mg/kg, po measured after 24 hrs by LC-MS/MS analysis; type: ADME, organism-based; conditions: in vivo
How it was run: as §2

[8] = MRTlast in Sprague-Dawley rat at 2 mg/kg, iv measured after 24 hrs by LC-MS/MS analysis; type: ADME, organism-based; conditions: in vivo
How it was run: as §1

[9] = MRT (0 to infinity) in Sprague-Dawley rat at 10 mg/kg, po measured after 24 hrs by LC-MS/MS analysis; type: ADME, organism-based; conditions: in vivo
How it was run: as §2

[10] = MRTlast in Sprague-Dawley rat at 10 mg/kg, po measured after 24 hrs by LC-MS/MS analysis; type: ADME, organism-based; conditions: in vivo
How it was run: as §2

[11] = Half life in Sprague-Dawley rat at 2 mg/kg, iv measured after 24 hrs by LC-MS/MS analysis; type: ADME, organism-based; conditions: in vivo
How it was run: as §1

[12] = AUClast in Sprague-Dawley rat at 10 mg/kg, po measured after 24 hrs by LC-MS/MS analysis; type: ADME, organism-based; parameters: route oral, dose 10 mg/kg, time 24 hrs; conditions: in vivo
How it was run: as §2

[13] = AUC (0 to infinity) in Sprague-Dawley rat at 10 mg/kg, po measured after 24 hrs by LC-MS/MS analysis; type: ADME, organism-based; parameters: route oral, time 24 hrs, dose 10 mg/kg; conditions: Sprague-Dawley, in vivo
How it was run: as §2

[14] = Tmax in Sprague-Dawley rat at 10 mg/kg, po measured after 24 hrs by LC-MS/MS analysis; type: ADME, organism-based; conditions: Sprague-Dawley, in vivo, read-out: Tmax
How it was run: as §2

[15] = Tmax in Sprague-Dawley rat at 2 mg/kg, iv measured after 24 hrs by LC-MS/MS analysis; type: ADME, organism-based; conditions: in vivo
How it was run: as §1

[16] = Cmax in Sprague-Dawley rat at 2 mg/kg, iv measured after 24 hrs by LC-MS/MS analysis; type: ADME, organism-based; parameters: route intravenous, dose 2 mg/kg, time 24 hrs; conditions: in vivo
How it was run: as §1

[17] = Cmax in Sprague-Dawley rat at 10 mg/kg, po measured after 24 hrs by LC-MS/MS analysis; type: ADME, organism-based; parameters: route oral, time 24 hrs, dose 10 mg/kg; conditions: Sprague-Dawley, in vivo, read-out: Cmax
How it was run: as §2

Question: With `COC(=O)N[C@H](C(=O)N1CCC[C@H]1c1ncc(C#CC#Cc2c(F)cc(-c3cnc([C@@H]4CCCN4C(=O)[C@@H](NC(=O)OC)C(C)C)[nH]3)cc2-c2ccccc2)[nH]1)C(C)C` as the compound, how does the CC50 at 72 h [1] read?
Answer: The CC50 at 72 h was > 10 µM.

Question: For `COC(=O)NC(C(=O)N1CCC[C@H]1c1ncc(-c2ccc(C#CC#Cc3cnc([C@@H]4CCCN4C(=O)C(NC(=O)OC)C(C)C)[nH]3)cc2)[nH]1)c1ccccc1` (single isomer, unassigned), which CC50 at 72 h [1] is on record?
Answer: Its CC50 at 72 h is > 10 µM.

Question: And the Ratio IC50 [2]?
Answer: Its Ratio IC50 is 6.8.

Question: With `COC(=O)N[C@H](C(=O)N1CCC[C@H]1c1ncc(C#CC#Cc2ccc(-c3cnc([C@@H]4CCCN4C(=O)[C@@H](NC(=O)OC)C(C)C)[nH]3)cc2-c2ccc(C(C)(C)C)cc2)[nH]1)C(C)C` as the compound, how does the CC50 at 72 h [1] read?
Answer: The CC50 at 72 h was > 10 µM.

Question: Which CC50 at 72 h [1] does the source give for `COC(=O)N[C@H](C(=O)N1CCC[C@H]1c1ncc(-c2ccc(C#CC#Cc3cnc([C@@H]4CCCN4C(=O)[C@H](NC(=O)OC)c4ccccc4)[nH]3)c(-c3cccc(-c4ccccc4)c3)c2)[nH]1)C(C)C` here?
Answer: Its CC50 at 72 h is > 10 µM.

Question: For `COC(=O)N[C@H](C(=O)N1CCC[C@H]1c1ncc(-c2ccc(C#CC#Cc3cnc([C@@H]4CCCN4C(=O)[C@H](NC(=O)OC)c4ccccc4)[nH]3)c(Sc3ccccc3)c2)[nH]1)C(C)C`, which CC50 at 72 h [1] is on record?
Answer: Its CC50 at 72 h is > 10 µM.

Question: For `COC(=O)N[C@H](C(=O)N1CCC[C@H]1c1ncc(C#CC#Cc2c(C)cc(-c3cnc([C@@H]4CCCN4C(=O)[C@@H](NC(=O)OC)C(C)C)[nH]3)cc2-c2ccccc2)[nH]1)C(C)C`, which CC50 at 72 h [1] is on record?
Answer: The CC50 at 72 h was > 10 µM.

Question: For `COC(=O)N[C@H](C(=O)N1CCC[C@H]1c1ncc(C#CC#Cc2ccc(-c3cnc([C@@H]4CCCN4C(=O)[C@@H](NC(=O)OC)C(C)C)[nH]3)cc2-c2cccc(-c3ccccc3)c2)[nH]1)C(C)C`, which CC50 at 72 h [1] is on record?
Answer: Its CC50 at 72 h is > 10 µM.

Question: What does the source list for `COC(=O)N[C@H](C(=O)N1CCC[C@H]1c1ncc(-c2ccc(C#CC#Cc3cnc([C@@H]4CCCN4C(=O)[C@H](NC(=O)OC)c4ccccc4)[nH]3)cc2)[nH]1)C(C)C`?
Answer: CC50 at 72 h [1]: > 10 µM; Ratio IC50 [2]: 13

Question: Which results are given for `COC(=O)N[C@H](C(=O)N1CCC[C@H]1c1ncc(-c2ccc(C#CC#Cc3cnc([C@@H]4CCCN4C(=O)[C@H](NC(=O)OC)c4ccccc4)[nH]3)c(-c3cccc(F)c3F)c2)[nH]1)C(C)C`?
Answer: AUC(0-t) at 24 h [3]: 0.279 µg·h/mL; half-life [4]: 0.6 h; MRT inf [5]: 4.7 h; AUC(0-inf) [6]: 0.285 µg·h/mL; bioavailability [7]: 4.3%; MRT last at 24 h [8]: 4.2 h; MRT inf [9]: 1.5 h; MRT last at 24 h [10]: 1.4 h; half-life [11]: 4.6 h; AUC(0-t) at 24 h [12]: 0.0587 µg·h/mL; AUC(0-inf) [13]: 0.0617 µg·h/mL; Tmax [14]: 1 h; Tmax [15]: 4.98 min; Cmax [16]: 0.114 µg/mL; Cmax [17]: 0.0383 µg/mL

Question: Which AUC(0-t) at 24 h [3] does the source give for `COC(=O)N[C@H](C(=O)N1CCC[C@H]1c1ncc(-c2ccc(C#CC#Cc3cnc([C@@H]4CCCN4C(=O)[C@H](NC(=O)OC)c4ccccc4)[nH]3)c(-c3ccccc3)c2)[nH]1)C(C)C.Cl.Cl` here?
Answer: Its AUC(0-t) at 24 h is 8.26 µg·h/mL.

Question: What about the half-life [4] of the same compound?
Answer: The half-life was 1.6 h.

Question: What about the MRT inf [5] of the same compound?
Answer: The MRT inf was 1.3 h.

Question: What about the AUC(0-inf) [6] of the same compound?
Answer: The AUC(0-inf) was 8.33 µg·h/mL.

Question: What about the CC50 at 72 h [1] of the same compound?
Answer: The CC50 at 72 h was > 10 µM.

Question: What about the bioavailability [7] of the same compound?
Answer: Its bioavailability is 31%.

Question: What about the MRT last at 24 h [8] of the same compound?
Answer: Its MRT last at 24 h is 1.2 h.

Question: What about the MRT inf [9] of the same compound?
Answer: The MRT inf was 3.1 h.

Question: And the MRT last at 24 h [10]?
Answer: The MRT last at 24 h was 2.8 h.

Question: What about the half-life [11] of the same compound?
Answer: Its half-life is 1.2 h.

Question: What about the AUC(0-t) at 24 h [12] of the same compound?
Answer: Its AUC(0-t) at 24 h is 12.6 µg·h/mL.

Question: And the AUC(0-inf) [13]?
Answer: Its AUC(0-inf) is 13.1 µg·h/mL.

Question: And the Tmax [14]?
Answer: Its Tmax is 2 h.

Question: And the Tmax [15]?
Answer: The Tmax was 4.98 min.

Question: What about the Cmax [16] of the same compound?
Answer: Its Cmax is 7.76 µg/mL.

Question: What about the Cmax [17] of the same compound?
Answer: Its Cmax is 2.98 µg/mL.

Question: Which CC50 at 72 h [1] does the source give for `COC(=O)N[C@H](C(=O)N1CCC[C@H]1c1ncc(C#CC#Cc2ccc(-c3cnc([C@@H]4CCCN4C(=O)[C@@H](NC(=O)OC)C(C)C)[nH]3)cc2)[nH]1)c1ccccc1` here?
Answer: The CC50 at 72 h was > 10 µM.

Question: For `COC(=O)N[C@H](C(=O)N1CCC[C@H]1c1ncc(-c2ccc(C#CC#Cc3cnc([C@@H]4CCCN4C(=O)[C@H](NC(=O)OC)c4ccccc4)[nH]3)c(-c3ccc(N4CCN(C)CC4)cc3)c2)[nH]1)C(C)C`, which CC50 at 72 h [1] is on record?
Answer: The CC50 at 72 h was > 10 µM.
